The values that follow come from ChEMBL document CHEMBL1123030, “N-(Aminoalkyl)imide antineoplastic agents. Synthesis and biological activity” (J Med Chem, 1985).

A short description of data set [1]: Cytotoxic activity against human colon adenocarcinoma in vitro. It is filed as functional.
The test system of data set [2] is Mus musculus. As to the kind of experiment: Compound was evaluated for inhibitory activity in vivo against P388 leukemia cells in mice at a dose of 0.78 mg/kg upon intraperitoneal administration. It is filed as functional. The gist of the method: (§1)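 Tumor source was ascites fluid implanted into BDF₁ mice. Tumor inoculation and drug dosing were both intraperitoneal, given once daily for 5 days (q1d × 5). Screening and data interpretation followed the general NCI protocol.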

Data set [3] deals with Mus musculus. The data set is described as follows: Compound was evaluated for inhibitory activity in vivo against P388 leukemia cells in mice at a dose of 1.56 mg/kg upon intraperitoneal administration. It is filed as functional. The gist of the method: as §1
Data set [4] concerns Mus musculus. The data set is described as follows: Compound was evaluated for inhibitory activity in vivo against P388 leukemia cells in mice at a dose of 3.12 mg/kg upon intraperitoneal administration. It is filed as functional. The method, boiled down:
as §1

Data set [5] relates to L1210. As to the kind of experiment: Cytotoxic activity against L1210 leukemia in vitro. Format: functional, Mus musculus.
Data set [6] deals with Mus musculus. As to the kind of experiment: Compound was evaluated for inhibitory activity in vivo against P388 leukemia cells in mice at a dose of 0.39 mg/kg upon intraperitoneal administration. Format: functional. The method, boiled down:
as §1

Data set [7] deals with P388. The data set is described as follows: Inhibitory activity in vivo against P388 leukemia cells in mice at a dose of 50 mg/kg upon intraperitoneal administration. Format: functional, Mus musculus. The method, boiled down: as §1
In data set [8] the test system is L1210. The data set is described as follows: Compound was tested for cytotoxic activity against L1210 leukemia in vitro; IA means Inactive. It is filed as functional, cell-based. The conditions noted are these: Mus musculus.
For data set [9], the system named is P388. As to the kind of experiment: Inhibitory activity in vivo against P388 leukemia cells in mice at a dose of 25 mg/kg upon intraperitoneal administration. It is filed as functional, Mus musculus. The gist of the method: as §1
Data set [10] relates to P388. As to the kind of experiment: Inhibitory activity in vivo against P388 leukemia cells in mice at a dose of 100 mg/kg upon intraperitoneal administration. Format: functional, Mus musculus. The gist of the method: as §1
For data set [11], the system named is P388. The data set is described as follows: Inhibitory activity in vivo against P388 leukemia cells in mice at a dose of 12.5 mg/kg upon intraperitoneal administration. Format: functional, Mus musculus. The gist of the method:
as §1

Data set [12] can be described thus: Compound was tested for cytotoxic activity against human colon adenocarcinoma in vitro; IA means Inactive.
For data set [13], the system named is Mus musculus. The data set is described as follows: Compound was evaluated for inhibitory activity in vivo against P388 leukemia cells in mice at a dose of 15 mg/kg upon intraperitoneal administration. Format: functional. The gist of the method: as §1
The subject of data set [14] is L1210 leukemia (Mus musculus). As to the kind of experiment: Compound was evaluated for inhibitory activity against L1210 leukemia in mice at a dose of 50 mg/kg upon intraperitoneal administration.
Data set [15] has as its system Mus musculus. The data set is described as follows: Compound was evaluated for inhibitory activity in vivo against P388 leukemia cells in mice at a dose of 30 mg/kg upon intraperitoneal administration. Format: functional. The gist of the method:
as §1

Data set [16] concerns Mus musculus. As to the kind of experiment: Compound was evaluated for inhibitory activity in vivo against P388 leukemia cells in mice at a dose of 60 mg/kg upon intraperitoneal administration. Format: functional. The method, boiled down: as §1
Data set [17] deals with Mus musculus. As to the kind of experiment: Compound was evaluated for inhibitory activity in vivo against P388 leukemia cells in mice at a dose of 3.75 mg/kg upon intraperitoneal administration. Format: functional. The gist of the method:
as §1

The test system of data set [18] is Mus musculus. The data set is described as follows: Compound was evaluated for inhibitory activity in vivo against P388 leukemia cells in mice at a dose of 7.5 mg/kg upon intraperitoneal administration. Format: functional. The gist of the method: as §1

SMILES strings stand for the structures. The source made the active and inactive calls. No cut-off for these calls is given here.

For the compound `Cl.O=C1c2cc([N+](=O)[O-])cc3cc([N+](=O)[O-])cc(c23)C(=O)N1CCN1CCCC1`, the Cytotoxic concentration in [1] came to 172 nM; in the data set with L1210 [5], 82.9 nM. For the same compound, the T/C in the data set on Mus musculus [2] amounted to 126; in the data set on Mus musculus [3], 138; with Mus musculus [4] it was 136; in the data set with Mus musculus [6], 117.
Turning to `O=C1c2cc([N+](=O)[O-])cc3cc([N+](=O)[O-])cc(c23)C(=O)N1c1nncs1`, the T/C is on record as 127 in the data set on P388 [7], 119 in the data set with P388 [9], 137 in the data set on P388 [10] and 91 with P388 [11]. For the same compound, the Cytotoxic concentration entry in the data set with L1210 [8] is “inactive”. Moreover, in data set [12], the Cytotoxic concentration result is reported as “Not Active”.
On to `Cl.Nc1cc2c3c(cc(N)cc3c1)C(=O)N(CCN1CCCCC1)C2=O`, for which the Cytotoxic concentration in [1] is 1270 nM; with L1210 [5] it was 1390 nM. In addition, the T/C in the data set with Mus musculus [13] is recorded as 136; in [14], 145; with Mus musculus [15] it was 142; with P388 [11], 119; in the data set on Mus musculus [16], 191.
For `CN(C)CCN1C(=O)c2cc(N)cc3cc(N)cc(c23)C1=O.Cl.Cl.Cl`, the Cytotoxic concentration in [1] was 677 nM; in the data set with L1210 [5], 337 nM. Also, the T/C was determined as 163 with Mus musculus [13], 125 in the data set with Mus musculus [17], 163 with Mus musculus [18] and 188 in the data set with Mus musculus [16].
